Test results: ChEMBL document CHEMBL4680125, “Synthesis and bioevaluation of 1-phenylimidazole-4-carboxylic acid derivatives as novel xanthine oxidoreductase inhibitors” (Eur J Med Chem, 2020)
pIC50: −log10 of the molar value. Calls of active or inactive are those of the source. No cut-off for these calls is given here.

Legend:
[1] = biological target: Xanthine dehydrogenase/oxidase (Bos taurus, UniProt P80457); experiment: Inhibition of bovine xanthine oxidase assessed as reduction in uric acid formation using xanthine as substrate incubated for 3 mins by microplate assay
[2] = tested on: Mus musculus; experiment: Hypouricemic activity in ICR mouse model of xanthine/potassium oxonate-induced acute hyperuricemia assessed as decrease in serum uric acid level at 5 mg/kg, ig relative to control; type: functional, organism-based; conditions: TDE = time-dependent effect
In short: (§1)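 ICR mice (18–22 g), acclimatized ≥1 week. Acute hyperuricemia induced by potassium oxonate 250 mg/kg s.c. plus hypoxanthine 400 mg/kg i.p., both in saline. Baseline tail blood taken at 1 h, then compound given intragastrically at 5 mg/kg as a suspension in 0.5% CMC-Na; model group received vehicle. […] Mean ± S.D.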

[3] = tested on: Mus musculus; experiment: Hypouricemic activity in ICR mouse model of xanthine/potassium oxonate-induced acute hyperuricemia assessed as decrease in serum uric acid level at 5 mg/kg, ig measured after 4 hrs relative to control; type: functional, organism-based; in short: as §1
[4] = tested on: Mus musculus; experiment: Hypouricemic activity in ICR mouse model of xanthine/potassium oxonate-induced long term hyperuricemia assessed as decrease in serum uric acid level at 5 mg/kg, ig qd treated subsequently for 7 days relative to control; type: functional, organism-based; conditions: time 7.0 day
In short: (§2)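 Long-term model in ICR mice: potassium oxonate 250 mg/kg s.c. plus hypoxanthine 150 mg/kg i.p. at 9:00 AM, once daily for 7 days. Compound dosed intragastrically at 5 mg/kg (0.5% CMC-Na suspension) at 10:00 AM for 7 days. Serum obtained by centrifugation at 4000 r/min for 10 min and stored at −80 °C. Uric acid, creatinine and urea nitrogen measured with diagnostic kits; n = 8.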

[5] = Toxicity in ICR mouse model of xanthine/potassium oxonate-induced hyperuricemia assessed as creatinine level at 5 mg/kg, ig qd treated subsequently for 7 days relative to control; type: organism-based; conditions: in vivo, po, 168 h, time 7 day; in short: as §2
[6] = Toxicity in ICR mouse model of xanthine/potassium oxonate-induced hyperuricemia assessed as urea nitrogen level at 5 mg/kg, ig qd treated subsequently for 7 days relative to control; type: organism-based; conditions: in vivo, po, 168 h, time 7 day; in short: as §2

Chain of Xanthine dehydrogenase/oxidase (P80457 whole entry): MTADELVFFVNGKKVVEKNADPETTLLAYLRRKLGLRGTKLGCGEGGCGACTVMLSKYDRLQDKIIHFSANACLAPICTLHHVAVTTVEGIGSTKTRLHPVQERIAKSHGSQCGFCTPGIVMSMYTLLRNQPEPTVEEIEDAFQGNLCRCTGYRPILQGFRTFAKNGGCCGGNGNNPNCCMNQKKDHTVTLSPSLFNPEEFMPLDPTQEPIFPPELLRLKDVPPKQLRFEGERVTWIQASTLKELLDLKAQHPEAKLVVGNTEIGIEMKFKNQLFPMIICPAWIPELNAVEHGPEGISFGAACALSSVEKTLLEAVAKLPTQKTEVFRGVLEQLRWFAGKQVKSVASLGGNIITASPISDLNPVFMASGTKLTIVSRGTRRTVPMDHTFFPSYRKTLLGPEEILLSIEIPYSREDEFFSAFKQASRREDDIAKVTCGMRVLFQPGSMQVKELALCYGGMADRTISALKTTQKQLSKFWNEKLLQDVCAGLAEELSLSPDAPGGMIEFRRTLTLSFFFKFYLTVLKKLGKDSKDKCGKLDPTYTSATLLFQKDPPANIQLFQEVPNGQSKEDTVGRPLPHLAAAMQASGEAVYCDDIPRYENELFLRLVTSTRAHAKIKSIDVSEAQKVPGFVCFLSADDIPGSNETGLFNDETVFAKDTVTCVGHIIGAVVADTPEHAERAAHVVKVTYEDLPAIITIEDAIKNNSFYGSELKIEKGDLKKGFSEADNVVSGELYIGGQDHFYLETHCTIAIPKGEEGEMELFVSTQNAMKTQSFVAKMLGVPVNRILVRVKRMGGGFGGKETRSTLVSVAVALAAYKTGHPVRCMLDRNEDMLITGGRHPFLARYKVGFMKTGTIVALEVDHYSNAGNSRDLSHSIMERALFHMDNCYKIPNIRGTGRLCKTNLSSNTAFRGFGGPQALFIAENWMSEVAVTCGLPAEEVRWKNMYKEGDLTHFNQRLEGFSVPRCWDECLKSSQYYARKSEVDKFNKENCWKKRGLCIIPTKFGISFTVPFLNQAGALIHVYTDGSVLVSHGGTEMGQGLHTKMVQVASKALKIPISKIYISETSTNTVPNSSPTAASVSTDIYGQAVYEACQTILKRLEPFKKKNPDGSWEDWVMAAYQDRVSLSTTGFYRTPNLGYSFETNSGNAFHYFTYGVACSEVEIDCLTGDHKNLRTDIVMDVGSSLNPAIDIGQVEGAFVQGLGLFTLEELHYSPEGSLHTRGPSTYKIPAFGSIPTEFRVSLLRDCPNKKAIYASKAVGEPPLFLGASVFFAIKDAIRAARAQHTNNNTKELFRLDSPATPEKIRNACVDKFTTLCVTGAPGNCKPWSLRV

SMILES	pIC50 [1]	further results
CCOc1ccc(-n2cnc(C(=O)O)c2)cc1C#N	6.65	
CCC(CC)Oc1ccc(-n2cnc(C(=O)O)c2)cc1C#N	7.39	
N#Cc1cc(-n2cnc(C(=O)O)c2)ccc1N1CCCCC1	7.25	
N#Cc1cc(-n2cnc(C(=O)O)c2)ccc1N1CCCC1	7.47	
CC1CCN(c2ccc(-n3cnc(C(=O)O)c3)cc2C#N)CC1	7.52	
CCC(C)Oc1ccc(-n2cnc(C(=O)O)c2)cc1C#N (configuration not stated)	7.13	
CC(C)CN(C)c1ccc(-n2cnc(C(=O)O)c2)cc1C#N	7.57	
N#Cc1cc(-c2c[nH]c(C(=O)O)n2)ccc1OC1CCCC1	6.41	
N#Cc1cc(-n2cnc(C(=O)O)c2)ccc1N1CCCCCCC1	8.10	Activity [2]: Tde; Activity [3]: Active; Activity [4]: Active; Activity [5]: Toxic; Activity [6]: Toxic
CCC(CC)COc1ccc(-n2cnc(C(=O)O)c2)cc1C#N	7.53	
CC(C)COc1ccc(-c2c[nH]c(C(=O)O)n2)cc1C#N	6.29	
CC(C)Oc1ccc(-n2cnc(C(=O)O)c2)cc1C#N	6.70	
CCOc1ccc(-c2c[nH]c(C(=O)O)n2)cc1C#N	6.02	
N#Cc1cc(-n2cnc(C(=O)O)c2)ccc1OC1CCCC1	7.20	
COc1cccc(-c2ccc(-n3cnc(C(=O)O)c3)cc2C#N)c1	7.13	
CC(C)COc1ccc(-c2cn(C)c(C(=O)O)n2)cc1C#N	5.67	
CC(C)COc1ccc(-n2cnc(C(=O)O)c2)cc1C#N	7.02	
CC(C)Oc1ccc(-c2c[nH]c(C(=O)O)n2)cc1C#N	6.12	
CC(C)(C)COc1ccc(-n2cnc(C(=O)O)c2)cc1C#N	7.17	
N#Cc1cc(-n2cnc(C(=O)O)c2)ccc1OC1CCCCC1	7.32	
COc1ccc(-c2ccc(-n3cnc(C(=O)O)c3)cc2C#N)cc1	7.46	
CC(C)(C)c1ccc(-c2ccc(-n3cnc(C(=O)O)c3)cc2C#N)cc1	8.14	Activity [2]: Tde; Activity [3]: Active; Activity [4]: Active; Activity [5]: Toxic; Activity [6]: Toxic
